# Calls of active or inactive are those of the source. How the calls were made is not given here.
# Test system: Human alphaherpesvirus 1
# Test: Antiviral activity against HSV1 KOS infected in african green monkey Vero cells after 3 days by plaque reduction assay
# Format: functional, organism-based
# Settings: Human alphaherpesvirus 1, KOS, 72 h
# Summary of the method: (§1)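 Plaque reduction assay. Vero 76 cells at 2 × 10^5/well, grown overnight to confluence in D-MEM with 10% FBS. Infected 2 h with 50–100 PFU/well, unadsorbed virus removed. Overlay of D-MEM with 1% inactivated FBS and 0.75% methylcellulose, with or without serial compound dilutions. Incubated at 37 °C for 3 days (HSV-1 KOS, CVB-2 Ohio-1) or 5 days (RSV A2). Fixed and stained with crystal violet in 50% ethanol; plaques counted; EC50 by linear regression.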
row,SMILES,EC50
1,O=C(O)CCC(=O)Nc1ccc(-c2nc3cc(C(F)(F)F)ccc3[nH]2)cc1,> 100 µM
2,O=c1cnn([C@@H]2O[C@H](CO)[C@@H](O)[C@H]2O)c(=O)[nH]1 (stereo in doubt; form 2) [6-AZAURIDINE],> 20 µM
3,O=C(Nc1ccc(-c2nc3cc(C(F)(F)F)ccc3[nH]2)cc1)Nc1ccc(-c2nc3cc(C(F)(F)F)ccc3[nH]2)cc1,> 100 µM
4,CN1CCN(CC(=O)Nc2ccc(-c3nc4cc(Cl)c(Cl)cc4[nH]3)cc2)CC1,51 µM
5,Nc1nc2c(ncn2COCCO)c(=O)[nH]1 [ACYCLOVIR],3 µM

# Test system: Bovine viral diarrhea virus 1
# Test: Antiviral activity against Bovine viral diarrhea virus NADL infected in MDBK cells assessed as protection from virus-induced cytopathogenicity after 3 to 4 days by MTT method
# Format: functional, organism-based, Bovine viral diarrhea virus 1-NADL
# Settings: Bovine viral diarrhea virus isolates and strains, MDBK
# Summary of the method: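 Cytopathogenicity protection assay. MDBK cells at 3 × 10^4/well, grown overnight to confluence. Infected with BVDV NADL at m.o.i. 0.01 in MEM-E with 0.5% inactivated FBS, 1 mM Na pyruvate and 1% kanamycin. Serial compound dilutions added after 1 h. After 3–4 days at 37 °C, viability read by MTT; EC50 is the concentration giving 50% protection.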
row,SMILES,EC50
1,O=C(O)CCC(=O)Nc1ccc(-c2nc3cc(C(F)(F)F)ccc3[nH]2)cc1,> 100 µM
2,O=c1cnn([C@@H]2O[C@H](CO)[C@@H](O)[C@H]2O)c(=O)[nH]1 (stereo in doubt; form 2) [6-AZAURIDINE],> 100 µM
3,O=C(Nc1ccc(-c2nc3cc(C(F)(F)F)ccc3[nH]2)cc1)Nc1ccc(-c2nc3cc(C(F)(F)F)ccc3[nH]2)cc1,> 100 µM
4,CN1CCN(CC(=O)Nc2ccc(-c3nc4cc(Cl)c(Cl)cc4[nH]3)cc2)CC1,4 µM
5,Nc1nc2c(ncn2COCCO)c(=O)[nH]1 [ACYCLOVIR],> 100 µM

# Test system: Human immunodeficiency virus 1
# Test: Antiviral activity against HIV1 3B infected in human MT4 cells assessed as protection from virus-induced cytopathogenicity after 4 days by MTT method
# Format: functional, organism-based
# Settings: not given
# Summary of the method: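 MT-4 cells, 1 × 10^4/well in RPMI with or without serial compound dilutions, infected with HIV-1 IIIB, 100 CCID50 (m.o.i. 0.01). Protection from virus-induced cytopathogenicity read by MTT.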
row,SMILES,Activity
1,O=C(O)CCC(=O)Nc1ccc(-c2nc3cc(C(F)(F)F)ccc3[nH]2)cc1,inactive
2,O=C(Nc1ccc(-c2nc3cc(C(F)(F)F)ccc3[nH]2)cc1)Nc1ccc(-c2nc3cc(C(F)(F)F)ccc3[nH]2)cc1,inactive
3,CN1CCN(CC(=O)Nc2ccc(-c3nc4cc(Cl)c(Cl)cc4[nH]3)cc2)CC1,inactive

# Test system: Respiratory syncytial virus
# Test: Antiviral activity against RSV A2 infected in african green monkey Vero cells after 5 days by plaque reduction assay
# Format: functional, organism-based
# Settings: human respiratory syncytial virus, A2, Vero, 120 h
# Summary of the method: as §1
row,SMILES,EC50
1,Nc1nc2c(ncn2COCCO)c(=O)[nH]1 [ACYCLOVIR],> 100 µM

# Same assay, conditions: vero
row,SMILES,EC50
1,O=c1cnn([C@@H]2O[C@H](CO)[C@@H](O)[C@H]2O)c(=O)[nH]1 (stereo in doubt; form 2) [6-AZAURIDINE],1.2 µM

# Test system: not listed separately
# Test: Cytotoxicity against african green monkey Vero cells
# Format: cell-based
# Settings: chlorocebus sabaeus
# Summary of the method: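 Vero 76 monolayers exposed to serial compound dilutions, run in parallel on the same 24-well plates as the plaque-reduction assays. CC50 is the concentration reducing viability of mock-infected cells by 50%.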
row,SMILES,CC50
1,O=C(O)CCC(=O)Nc1ccc(-c2nc3cc(C(F)(F)F)ccc3[nH]2)cc1,> 100 µM
2,O=C(Nc1ccc(-c2nc3cc(C(F)(F)F)ccc3[nH]2)cc1)Nc1ccc(-c2nc3cc(C(F)(F)F)ccc3[nH]2)cc1,> 100 µM
3,CN1CCN(CC(=O)Nc2ccc(-c3nc4cc(Cl)c(Cl)cc4[nH]3)cc2)CC1,> 100 µM
4,Nc1nc2c(ncn2COCCO)c(=O)[nH]1 [ACYCLOVIR],> 100 µM

# Test system: not listed separately
# Test: Cytotoxicity against MDBK cells after 48 to 96 hrs by MTT assay
# Format: cell-based, Bos taurus
# Settings: cattle, MDBK cells
# Summary of the method: (§2)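 Cell seeding: MDBK at 6 × 10^5 cells/mL in MEM-E with 10% horse serum and 1 mM Na pyruvate; BHK at 1 × 10^6 cells/mL in MEM-E with 10% FBS. Serial compound dilutions, 37 °C, 5% CO2. Viability of mock-infected cells by MTT after 48–96 h; CC50 is the concentration reducing viability by 50%.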
row,SMILES,CC50
1,O=C(O)CCC(=O)Nc1ccc(-c2nc3cc(C(F)(F)F)ccc3[nH]2)cc1,> 100 µM
2,O=c1cnn([C@@H]2O[C@H](CO)[C@@H](O)[C@H]2O)c(=O)[nH]1 (stereo in doubt; form 2) [6-AZAURIDINE],> 100 µM
3,O=C(Nc1ccc(-c2nc3cc(C(F)(F)F)ccc3[nH]2)cc1)Nc1ccc(-c2nc3cc(C(F)(F)F)ccc3[nH]2)cc1,> 100 µM
4,CN1CCN(CC(=O)Nc2ccc(-c3nc4cc(Cl)c(Cl)cc4[nH]3)cc2)CC1,90 µM
5,Nc1nc2c(ncn2COCCO)c(=O)[nH]1 [ACYCLOVIR],> 100 µM

# Test system: not listed separately
# Test: Cytotoxicity against BHK cells after 48 to 96 hrs by MTT assay
# Format: cell-based, Mesocricetus auratus
# Settings: hamster
# Summary of the method: as §2
row,SMILES,CC50
1,O=C(O)CCC(=O)Nc1ccc(-c2nc3cc(C(F)(F)F)ccc3[nH]2)cc1,> 100 µM
2,O=c1cnn([C@@H]2O[C@H](CO)[C@@H](O)[C@H]2O)c(=O)[nH]1 (stereo in doubt; form 2) [6-AZAURIDINE],> 100 µM
3,O=C(Nc1ccc(-c2nc3cc(C(F)(F)F)ccc3[nH]2)cc1)Nc1ccc(-c2nc3cc(C(F)(F)F)ccc3[nH]2)cc1,17 µM
4,CN1CCN(CC(=O)Nc2ccc(-c3nc4cc(Cl)c(Cl)cc4[nH]3)cc2)CC1,41 µM
5,Nc1nc2c(ncn2COCCO)c(=O)[nH]1 [ACYCLOVIR],> 100 µM

# Test system: Vaccinia virus
# Test: Antiviral activity against Vaccinia virus Elstree-Lister infected in african green monkey Vero cells after 3 days by plaque reduction assay
# Format: functional, organism-based
# Settings: Orthopoxvirus vaccinia, 72 h
row,SMILES,EC50
1,CN1CCN(CC(=O)Nc2ccc(-c3nc4cc(Cl)c(Cl)cc4[nH]3)cc2)CC1,6 µM
2,Nc1nc2c(ncn2COCCO)c(=O)[nH]1 [ACYCLOVIR],> 100 µM

# Test system: Poliovirus 1
# Test: Antiviral activity against Polio virus type1 Sabin strain Chat infected in african green monkey Vero cells after 2 days by plaque reduction assay
# Format: functional, organism-based, Human poliovirus 1 strain Sabin
# Settings: Enterovirus C, 48 h
row,SMILES,EC50
1,O=C(O)CCC(=O)Nc1ccc(-c2nc3cc(C(F)(F)F)ccc3[nH]2)cc1,> 100 µM
2,O=C(Nc1ccc(-c2nc3cc(C(F)(F)F)ccc3[nH]2)cc1)Nc1ccc(-c2nc3cc(C(F)(F)F)ccc3[nH]2)cc1,> 100 µM
3,CN1CCN(CC(=O)Nc2ccc(-c3nc4cc(Cl)c(Cl)cc4[nH]3)cc2)CC1,89 µM
4,Nc1nc2c(ncn2COCCO)c(=O)[nH]1 [ACYCLOVIR],> 100 µM

# Test system: Vesicular stomatitis virus
# Test: Antiviral activity against VSV Indiana lab infected in african green monkey Vero cells after 2 days by plaque reduction assay
# Format: functional, organism-based
# Settings: not given
row,SMILES,Activity
1,O=C(O)CCC(=O)Nc1ccc(-c2nc3cc(C(F)(F)F)ccc3[nH]2)cc1,inactive
2,O=C(Nc1ccc(-c2nc3cc(C(F)(F)F)ccc3[nH]2)cc1)Nc1ccc(-c2nc3cc(C(F)(F)F)ccc3[nH]2)cc1,inactive
3,CN1CCN(CC(=O)Nc2ccc(-c3nc4cc(Cl)c(Cl)cc4[nH]3)cc2)CC1,inactive

# Test system: not listed separately
# Test: Cytotoxicity against human MT4 cells after 96 hrs by MTT assay
# Format: cell-based
# Settings: MT4 cells
# Summary of the method: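 Exponentially growing MT-4 cells at 1 × 10^5 cells/mL in RPMI-1640 with 10% FCS, exposed to serial compound dilutions at 37 °C, 5% CO2. Viability by MTT after 96 h; CC50 is the concentration reducing viability of mock-infected cells by 50%.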
row,SMILES,CC50 at 96 h
1,O=C(O)CCC(=O)Nc1ccc(-c2nc3cc(C(F)(F)F)ccc3[nH]2)cc1,> 100 µM
2,O=C(Nc1ccc(-c2nc3cc(C(F)(F)F)ccc3[nH]2)cc1)Nc1ccc(-c2nc3cc(C(F)(F)F)ccc3[nH]2)cc1,> 100 µM
3,CN1CCN(CC(=O)Nc2ccc(-c3nc4cc(Cl)c(Cl)cc4[nH]3)cc2)CC1,11 µM
4,Nc1nc2c(ncn2COCCO)c(=O)[nH]1 [ACYCLOVIR],> 100 µM

# Test system: Yellow fever virus
# Test: Antiviral activity against Yellow fever virus 17D infected in BHK cells assessed as protection from virus-induced cytopathogenicity after 3 to 4 days by MTT method
# Format: functional, organism-based
# Settings: not given
row,SMILES,EC50
1,O=C(O)CCC(=O)Nc1ccc(-c2nc3cc(C(F)(F)F)ccc3[nH]2)cc1,> 100 µM
2,O=c1cnn([C@@H]2O[C@H](CO)[C@@H](O)[C@H]2O)c(=O)[nH]1 (stereo in doubt; form 2) [6-AZAURIDINE],26 µM
3,O=C(Nc1ccc(-c2nc3cc(C(F)(F)F)ccc3[nH]2)cc1)Nc1ccc(-c2nc3cc(C(F)(F)F)ccc3[nH]2)cc1,> 17 µM
4,CN1CCN(CC(=O)Nc2ccc(-c3nc4cc(Cl)c(Cl)cc4[nH]3)cc2)CC1,> 41 µM
5,Nc1nc2c(ncn2COCCO)c(=O)[nH]1 [ACYCLOVIR],> 100 µM

# Test system: Coxsackievirus B2
# Test: Antiviral activity against Human coxsackievirus B2 Ohio-1 infected in african green monkey Vero cells after 3 days by plaque reduction assay
# Format: functional, organism-based, Coxsackievirus B2 (strain Ohio-1)
# Settings: Enterovirus B, Vero, 72 h
# Summary of the method: as §1
row,SMILES,EC50
1,O=C(O)CCC(=O)Nc1ccc(-c2nc3cc(C(F)(F)F)ccc3[nH]2)cc1,> 100 µM
2,O=c1cnn([C@@H]2O[C@H](CO)[C@@H](O)[C@H]2O)c(=O)[nH]1 (stereo in doubt; form 2) [6-AZAURIDINE],> 20 µM
3,O=C(Nc1ccc(-c2nc3cc(C(F)(F)F)ccc3[nH]2)cc1)Nc1ccc(-c2nc3cc(C(F)(F)F)ccc3[nH]2)cc1,> 100 µM
4,CN1CCN(CC(=O)Nc2ccc(-c3nc4cc(Cl)c(Cl)cc4[nH]3)cc2)CC1,> 100 µM
5,Nc1nc2c(ncn2COCCO)c(=O)[nH]1 [ACYCLOVIR],> 100 µM

# — ChEMBL document CHEMBL1156237, “Antiviral activity of benzimidazole derivatives. II. Antiviral activity of 2-phenylbenzimidazole derivatives” (Bioorg Med Chem, 2010)
